Measured values from different studies.
Compare with care: the assays were run in different laboratories.
Target: Mitogen-activated protein kinase 7 (MAPK7, Homo sapiens, UniProt Q13164)

SMILES	assay	system	conditions	endpoint	value
CS(=O)(=O)N1CCCC(NC(=O)[C@H](CCC2CCCCC2)NC(=O)c2ccc(CNc3ncnc4c3nnn4-c3ccccc3)cc2)C1 (stereo partly shown)	cell-free assay, competition with immobilised ligand		0.1 µM	remaining binding	94%
FC(F)(F)Oc1cccc(-c2cnc3ccc(-c4ccncc4)nn23)c1	enzyme activity, inhibitor, radiometric		5 µM	activity vs control	56%
Cc1sc(C(=O)NC2COC2)cc1-n1cc(NC(=O)Nc2c(F)cccc2Cl)cn1	enzyme activity, inhibitor		10 µM	remaining activity	95.7%
O=C(Nc1ccc(Oc2ccc(F)cc2)cc1)N1CCc2ncccc2[C@H]1c1ccc(F)cc1	cell-free assay, competition with immobilised ligand		1 µM	remaining binding	96%
O=C(Nc1cnn(-c2csc(C(=O)NC3COC3)c2)c1)Nc1ccccc1Cl	enzyme activity, inhibitor		5 µM	remaining activity	119%
COc1cccc2c(NCc3ccccc3)nc(-n3c(N)nc4ccccc43)nc12	target engagement in cells, inhibitor, chemoproteomics		20 mM	inhibition	-14.3%
Cn1cc(Cl)c2c(Oc3c(F)cc(Nc4cc(Cl)nc(N)n4)cc3F)ccnc21	cell-free assay, competition with immobilised ligand		0.1 µM	remaining binding	100%
CNc1cc(Oc2cc(C(=O)Nc3cc(N4CCN(C)CC4)cc(C(F)(F)F)c3)ccc2C)ncn1	target engagement in cells, inhibitor, chemoproteomics	Huh-7	1 µM	inhibition	-24.1%
COc1cc(Nc2cnc(C#N)c(O[C@H](C)CN(C)C)n2)ncc1-c1cnn(C)c1	enzyme activity, inhibitor, radiometric		10 µM	remaining activity	85%
CC(C)(C)c1nc(-c2cccc(NS(=O)(=O)c3c(F)cccc3F)c2F)c(-c2ccnc(N)n2)s1	enzyme activity, inhibitor, radiometric		1 µM	remaining activity	74%
c1ccc(CNc2nc(N3CCOc4ccccc43)nc3c2CCCC3)cc1	target engagement in cells, inhibitor, chemoproteomics		20 mM	inhibition	-6.4%
CC(C)(O)[C@H]1CC[C@H](Nc2ccc3ncc(-c4cccc(C(F)(F)F)c4)n3n2)CC1	enzyme activity, inhibitor		1 µM	remaining activity	98.9%
Cc1ccc(C(=O)Nc2ccc(CN3CCN(C)CC3)c(C(F)(F)F)c2)cc1C#Cc1cnc2cccnn12	enzyme activity, inhibitor		23.5 nM	remaining activity	98%
